Reference: ChEMBL document CHEMBL3102840, “Synthesis and anti-proliferative activity of aromatic substituted 5-((1-benzyl-1H-indol-3-yl)methylene)-1,3-dimethylpyrimidine-2,4,6(1H,3H,5H)-trione analogs against human tumor cell lines” (2014)

Legend:
Assay type in all cases: functional
MDA-MB-468 [1] = test: Cytotoxicity against human MDA-MB-468 cells assessed as growth inhibition at 10 uM after 48 hrs by SRB assay; details: MDA-MB-468, 48 h, read-out: GI
Method in brief: (§1)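 Single-dose screen at 10µM across the sixty-cell-line panel. Percentage growth is derived from SRB-stain OD taken just before compound exposure, after 48 hrs exposure, and in vehicle-treated controls. Negative values indicate cytotoxicity.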

TK-10 [2] = test: Cytotoxicity against human TK10 cells assessed as growth inhibition at 10 uM after 48 hrs by SRB assay; details: TK-10, 48 h, read-out: GI; method in brief: as §1
NCI-H226 [3] = test: Cytotoxicity against human NCI-H226 cells assessed as growth inhibition at 10 uM after 48 hrs by SRB assay; details: NCI-H226, 48 h, read-out: GI; method in brief: as §1
[4] = Cytotoxicity against human OVCAR5 cells assessed as growth inhibition at 10 uM after 48 hrs by SRB assay; details: OVCAR-5, 48 h, read-out: GI; method in brief: as §1
A498 [5] = test: Cytotoxicity against human A498 cells assessed as growth inhibition at 10 uM after 48 hrs by SRB assay; details: A498, 48 h, read-out: GI; method in brief: as §1
A498 [6] = test: Cytotoxicity against human A498 cells after 48 hrs by SRB assay; details: A498, 48 h
Method in brief: (§2)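 Five-dose run from the sixty-line panel, at 10−4, 10−5, 10−6, 10−7 and 10−8 M. SRB-stain OD is read just before compound addition, after 48 hrs of exposure, and in vehicle controls, giving percentage growth; negative growth indicates cytotoxicity. GI50 is the concentration giving 50% reduction in net protein increase versus control cells. LC50 is the concentration lethal to 50% of cells.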

IGROV-1 = test: Cytotoxicity against human IGROV1 cells after 48 hrs by SRB assay; details: IGROV-1, 48 h; method in brief: as §2
[7] = Cytotoxicity against human UACC257 cells after 48 hrs by SRB assay; details: UACC-257, 48 h; method in brief: as §2
SK-MEL-2 = test: Cytotoxicity against human SK-MEL-2 cells after 48 hrs by SRB assay; details: SK-MEL-2, 48 h; method in brief: as §2
LOX IMVI = test: Cytotoxicity against human LOXIMVI cells after 48 hrs by SRB assay; method in brief: as §2
MDA-MB-468 [8] = test: Cytotoxicity against human MDA-MB-468 cells after 48 hrs by SRB assay; details: MDA-MB-468, 48 h; method in brief: as §2
786-0 = test: Cytotoxicity against human 786-0 cells after 48 hrs by SRB assay; details: 786-0, 48 h; method in brief: as §2
MCF7 = test: Cytotoxicity against human MCF7 cells after 48 hrs by SRB assay; details: MCF7, 48 h; method in brief: as §2
MDA-MB-231 = test: Cytotoxicity against human MDA-MB-231 cells after 48 hrs by SRB assay; details: MDA-MB-231, 48 h; method in brief: as §2
SK-MEL-5 = test: Cytotoxicity against human SK-MEL-5 cells after 48 hrs by SRB assay; details: SK-MEL-5, 48 h; method in brief: as §2
NCI-H226 [9] = test: Cytotoxicity against human NCI-H226 cells after 48 hrs by SRB assay; details: NCI-H226, 48 h; method in brief: as §2
SK-OV-3 = test: Cytotoxicity against human SKOV3 cells after 48 hrs by SRB assay; details: SK-OV-3, 48 h; method in brief: as §2
SR = test: Cytotoxicity against human SR cells after 48 hrs by SRB assay; method in brief: as §2
[10] = Cytotoxicity against human OVCAR5 cells after 48 hrs by SRB assay; details: OVCAR-5, 48 h; method in brief: as §2
COLO 205 = test: Cytotoxicity against human COLO205 cells after 48 hrs by SRB assay; details: COLO 205, 48 h; method in brief: as §2
SW-620 = test: Cytotoxicity against human SW620 cells after 48 hrs by SRB assay; details: SW-620, 48 h; method in brief: as §2
T47D = test: Cytotoxicity against human T47D cells after 48 hrs by SRB assay; method in brief: as §2
SNB-19 = test: Cytotoxicity against human SNB19 cells after 48 hrs by SRB assay; details: SNB-19, 48 h; method in brief: as §2
BT-549 = test: Cytotoxicity against human BT549 cells after 48 hrs by SRB assay; details: BT-549, 48 h; method in brief: as §2
SF-295 = test: Cytotoxicity against human SF295 cells after 48 hrs by SRB assay; details: SF-295, 48 h; method in brief: as §2
SN12C = test: Cytotoxicity against human SN12C cells after 48 hrs by SRB assay; method in brief: as §2
K562 = test: Cytotoxicity against human K562 cells after 48 hrs by SRB assay; details: K562, 48 h, read-out: LC50 (the source's name); method in brief: as §2
HOP-62 = test: Cytotoxicity against human HOP62 cells after 48 hrs by SRB assay; details: HOP-62, 48 h; method in brief: as §2
NCI-H460 = test: Cytotoxicity against human NCI-H460 cells after 48 hrs by SRB assay; details: NCI-H460, 48 h; method in brief: as §2
UACC-62 = test: Cytotoxicity against human UACC62 cells after 48 hrs by SRB assay; details: UACC-62, 48 h; method in brief: as §2
OVCAR-8 = test: Cytotoxicity against human OVCAR8 cells after 48 hrs by SRB assay; details: OVCAR-8, 48 h; method in brief: as §2
RXF 393 = test: Cytotoxicity against human RXF393 cells after 48 hrs by SRB assay; details: RXF 393, 48 h; method in brief: as §2
[11] = Cytotoxicity against human NCI-ADR-RES cells after 48 hrs by SRB assay; method in brief: as §2
HCT-116 = test: Cytotoxicity against human HCT116 cells after 48 hrs by SRB assay; details: HCT-116, 48 h; method in brief: as §2
MDA-MB-435 = test: Cytotoxicity against human MDA-MB-435 cells after 48 hrs by SRB assay; details: MDA-MB-435, 48 h; method in brief: as §2
TK-10 [12] = test: Cytotoxicity against human TK10 cells after 48 hrs by SRB assay; details: TK-10, 48 h; method in brief: as §2
NCI-H23 = test: Cytotoxicity against human NCI-H23 cells after 48 hrs by SRB assay; details: NCI-H23, 48 h; method in brief: as §2
[13] = read-out: LC50 (the source's name)

## CN1C(=O)C(=Cc2cn(Cc3ccc(C#N)cc3)c3ccccc23)C(=O)N(C)C1=O
MDA-MB-468 [1]
  inhibition of growth at 10 µM: -71%
TK-10 [2]
  inhibition of growth at 10 µM: 62%
NCI-H226 [3]
  inhibition of growth at 10 µM: -72%
[4]
  inhibition of growth at 10 µM: 6%
A498 [5]
  inhibition of growth at 10 µM: 68%

## CN1C(=O)C(=Cc2cn(Cc3ccc(F)cc3)c3ccccc23)C(=O)N(C)C1=O
A498 [6]
  GI50: 0.07 µM
  LC50: 0.67 µM
IGROV-1
  GI50: 4.33 µM
IGROV-1; [13]
  CC50: > 100 µM
[7]
  GI50: 2.52 µM
[7]; [13]
  CC50: > 100 µM
SK-MEL-2
  GI50: 6.35 µM
LOX IMVI
  GI50: > 100 µM
LOX IMVI; [13]
  CC50: > 100 µM
MDA-MB-468 [8]
  GI50: 0.03 µM
  LC50: 0.5 µM
786-0
  GI50: 22.7 µM
  LC50: > 100 µM
MDA-MB-468 [1]
  inhibition of growth at 10 µM: -71%
MCF7
  GI50: > 100 µM
  LC50: > 100 µM
MDA-MB-231
  GI50: 23.6 µM
MDA-MB-231; [13]
  CC50: > 100 µM
SK-MEL-5
  GI50: > 100 µM
  LC50: > 100 µM
TK-10 [2]
  inhibition of growth at 10 µM: -15%
NCI-H226 [9]
  GI50: 2.56 µM
NCI-H226 [9]; [13]
  CC50: > 100 µM
SK-OV-3
  GI50: 15.3 µM
  LC50: > 100 µM
SR
  GI50: > 100 µM
  LC50 (lethal concentration, 50%): > 100 µM
[10]
  GI50: 0.11 µM
[10]; [13]
  CC50: > 100 µM
NCI-H226 [3]
  inhibition of growth at 10 µM: -78%
[4]
  inhibition of growth at 10 µM: -33%
COLO 205
  GI50: 1.44 µM
COLO 205; [13]
  CC50: > 100 µM
SW-620
  GI50: > 100 µM
SW-620; [13]
  CC50: > 100 µM
T47D
  GI50: 5.38 µM
  LC50: > 100 µM
SNB-19
  GI50: 26.7 µM
  LC50: > 100 µM
BT-549
  GI50: 24.1 µM
BT-549; [13]
  CC50: > 100 µM
SF-295
  GI50: 1.97 µM
  LC50: > 100 µM
SN12C
  GI50: > 100 µM
SN12C; [13]
  CC50: > 100 µM
K562
  CC50: > 100 µM
HOP-62
  GI50: 7.7 µM
HOP-62; [13]
  CC50: > 100 µM
NCI-H460
  GI50: 0.37 µM
NCI-H460; [13]
  CC50: > 100 µM
UACC-62
  GI50: 2.89 µM
  LC50: > 100 µM
OVCAR-8
  GI50: > 100 µM
OVCAR-8; [13]
  CC50: > 100 µM
RXF 393
  GI50: 14.9 µM
  LC50 (lethal concentration, 50%): > 100 µM
A498 [5]
  inhibition of growth at 10 µM: -85%
[11]
  GI50: > 100 µM
[11]; [13]
  CC50: > 100 µM
HCT-116
  GI50: 6.26 µM
  LC50: > 100 µM
MDA-MB-435
  GI50: > 100 µM
  LC50: > 100 µM
TK-10 [12]
  GI50: 0.59 µM
TK-10 [12]; [13]
  CC50: > 100 µM
NCI-H23
  GI50: 51.5 µM
  LC50: > 100 µM
